Values belong to the compound of their own block, whether it stands above or below them. Active and inactive are the calls of the source. The rule behind the calls is not given here.
What was measured:
Histone deacetylase [1] = type: cell-based, Homo sapiens; conditions: hela
[2] = biological target: Histone deacetylase (Homo sapiens) (UniProt Q13547+O15379+Q9UBN7+Q92769+Q9UQL6+Q8WUI4+Q9BY41+Q96DB2+P56524+Q9UKV0+Q969S8); assay: Competitive inhibition of HDAC in human HeLa cells using Boc-acetyl-lysine-AMC as substrate at 25 to 50 uM incubated for 30 mins in dark by Lineweaver-Burk plot analysis; type: cell-based
[3] = biological target: T1, Polyamine deacetylase HDAC10 (Homo sapiens, UniProt Q969S8); assay: Inhibition of human recombinant HDAC10 using RHK-K(Ac)-AMC as substrate
T1 sequence (Q969S8 whole entry): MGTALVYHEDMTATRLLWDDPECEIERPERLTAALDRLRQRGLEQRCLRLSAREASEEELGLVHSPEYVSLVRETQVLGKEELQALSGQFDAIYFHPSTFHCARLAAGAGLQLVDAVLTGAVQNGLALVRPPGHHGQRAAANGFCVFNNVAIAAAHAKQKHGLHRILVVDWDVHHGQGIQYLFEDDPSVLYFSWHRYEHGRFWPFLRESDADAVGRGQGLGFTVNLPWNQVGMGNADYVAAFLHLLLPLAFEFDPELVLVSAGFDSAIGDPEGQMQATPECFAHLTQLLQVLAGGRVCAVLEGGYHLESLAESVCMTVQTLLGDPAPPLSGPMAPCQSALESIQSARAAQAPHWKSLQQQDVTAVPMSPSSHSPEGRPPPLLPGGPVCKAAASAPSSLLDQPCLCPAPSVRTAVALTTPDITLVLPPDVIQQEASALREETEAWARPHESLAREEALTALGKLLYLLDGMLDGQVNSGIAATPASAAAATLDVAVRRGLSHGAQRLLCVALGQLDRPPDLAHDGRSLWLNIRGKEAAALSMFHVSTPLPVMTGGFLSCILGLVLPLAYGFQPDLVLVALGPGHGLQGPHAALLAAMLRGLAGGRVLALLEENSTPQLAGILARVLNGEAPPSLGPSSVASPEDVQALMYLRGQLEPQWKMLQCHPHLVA

Histone deacetylase 1 [4] = biological target: T2, Histone deacetylase 1 (Homo sapiens, UniProt Q13547); conditions: HeLa, 10 uM
Histone deacetylase 2 = Histone deacetylase 2 (Homo sapiens, UniProt Q92769); assay: Inhibition of full length human recombinant C-terminal GST-tagged HDAC2 (1 to 488 residues) expressed in insect cells using RHK-K(Ac)-AMC as substrate incubated for 60 mins by fluorescence assay
HeLa = assay: Cytotoxicity against human HeLa cells by MTS assay; type: cell-based
RAW264.7 [5] = assay: Antiinflammatory activity in mouse RAW264.7 cells assessed as inhibition of LPS-induced NO production at 0.5 to 2.5 uM relative to control; type: functional
Histone deacetylase 5 = Histone deacetylase 5 (Homo sapiens, UniProt Q9UQL6); assay: Inhibition of human recombinant C-terminal His-tagged HDAC5 (657 to 1123 residues) expressed in insect cells using Boc-K(TFA)-AMC as substrate incubated for 60 mins by fluorescence assay
Histone deacetylase [6] = assay: Inhibition of HDAC in human HeLa cells using Boc-acetyl-lysine-AMC as substrate incubated for 24 hrs by fluorometric assay; type: cell-based
Mus musculus [7] = assay: Antiinflammatory activity in ICR mouse model of LPS-induced endotoxemia assessed as inhibition of LPS-induced TNF-alpha mRNA expression in liver at 10 mg/kg, ip administered 2 hrs before and immediately after LPS injection by RT-PCR method; type: functional, organism-based
Summary of the method: (§1)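 Male ICR mice (27–29 g) given LPS; drug i.p. in 5% DMSO/saline 2 h before and immediately after LPS. Liver collected 6 h after LPS. Total RNA extracted and reverse-transcribed to cDNA; TNF-α and IL-6 mRNA measured by real-time RT-PCR relative to vehicle control.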

Histone deacetylase 1 [8] = biological target: T2, Histone deacetylase 1; assay: Inhibition of full length human recombinant C-terminal FLAG-His-tagged HDAC1 (1 to 482 residues) expressed in Sf21 cells using RHK-K(Ac)-AMC as substrate incubated for 60 mins by fluorescence assay
[9] = biological target: T3, Protein deacetylase HDAC6 (Homo sapiens, UniProt Q9UBN7); assay: Inhibition of recombinant human HDAC6 using Fluor de Lys-SIRT1 as substrate incubated for 15 mins by fluorescence assay
T3 sequence (Q9UBN7 whole entry): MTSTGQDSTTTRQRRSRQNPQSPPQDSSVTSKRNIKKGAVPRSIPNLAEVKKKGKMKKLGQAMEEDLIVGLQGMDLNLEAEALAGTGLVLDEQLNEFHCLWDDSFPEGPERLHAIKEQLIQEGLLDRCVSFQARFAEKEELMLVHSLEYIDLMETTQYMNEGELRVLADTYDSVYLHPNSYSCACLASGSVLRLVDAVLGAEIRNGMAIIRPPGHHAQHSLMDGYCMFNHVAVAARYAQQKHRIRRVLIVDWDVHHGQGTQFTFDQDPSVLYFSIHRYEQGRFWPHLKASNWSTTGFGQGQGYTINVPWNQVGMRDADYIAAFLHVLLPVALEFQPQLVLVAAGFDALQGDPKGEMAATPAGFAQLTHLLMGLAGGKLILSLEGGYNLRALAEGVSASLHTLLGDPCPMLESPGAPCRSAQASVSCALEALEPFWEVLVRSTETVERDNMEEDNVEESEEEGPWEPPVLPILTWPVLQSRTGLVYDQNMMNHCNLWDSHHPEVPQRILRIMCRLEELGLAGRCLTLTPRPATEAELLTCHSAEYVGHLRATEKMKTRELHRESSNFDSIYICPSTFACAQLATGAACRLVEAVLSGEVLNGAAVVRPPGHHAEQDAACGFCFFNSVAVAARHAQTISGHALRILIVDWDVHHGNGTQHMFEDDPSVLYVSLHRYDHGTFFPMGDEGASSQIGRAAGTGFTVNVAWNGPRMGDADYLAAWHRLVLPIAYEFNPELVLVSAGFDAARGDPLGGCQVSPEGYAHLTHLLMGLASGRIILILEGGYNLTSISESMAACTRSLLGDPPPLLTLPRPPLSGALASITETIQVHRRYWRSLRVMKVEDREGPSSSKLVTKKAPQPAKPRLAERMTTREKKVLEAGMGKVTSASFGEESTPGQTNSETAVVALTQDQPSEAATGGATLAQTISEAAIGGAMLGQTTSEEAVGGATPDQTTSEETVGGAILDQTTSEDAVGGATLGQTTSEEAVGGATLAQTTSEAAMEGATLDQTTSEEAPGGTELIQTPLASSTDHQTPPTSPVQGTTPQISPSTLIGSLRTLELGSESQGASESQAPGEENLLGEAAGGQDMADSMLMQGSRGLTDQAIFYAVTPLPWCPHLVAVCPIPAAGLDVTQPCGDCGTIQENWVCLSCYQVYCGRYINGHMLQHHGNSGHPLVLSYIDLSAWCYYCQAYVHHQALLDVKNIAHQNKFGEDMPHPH

Histone deacetylase 11 = biological target: T4, Histone deacetylase 11 (Homo sapiens, UniProt Q96DB2); assay: Inhibition of human recombinant N-terminal His-tagged HDAC11 (1 to 347 residues) expressed in insect cells/baculovirus expression system using RHK-K(Ac)-AMC as substrate by fluorescence assay
T4 sequence (Q96DB2 whole entry): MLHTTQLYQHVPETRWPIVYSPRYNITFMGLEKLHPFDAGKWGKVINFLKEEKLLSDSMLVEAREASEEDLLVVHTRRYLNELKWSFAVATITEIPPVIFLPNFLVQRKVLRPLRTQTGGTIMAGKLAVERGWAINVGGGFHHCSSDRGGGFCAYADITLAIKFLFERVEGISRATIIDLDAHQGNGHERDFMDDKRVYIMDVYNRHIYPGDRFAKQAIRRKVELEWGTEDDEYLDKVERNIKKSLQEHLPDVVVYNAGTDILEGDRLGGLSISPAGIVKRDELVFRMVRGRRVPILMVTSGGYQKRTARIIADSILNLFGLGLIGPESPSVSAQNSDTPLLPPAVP

RAW264.7 [10] = assay: Antiinflammatory activity in mouse RAW264.7 cells assessed as inhibition of LPS-induced IL-6 production at 0.5 to 2.5 uM relative to control; type: functional
[11] = biological target: T3, Protein deacetylase HDAC6; assay: Inhibition of full length human recombinant N-terminal GST-tagged HDAC6 (1 to 1215 residues) expressed in sf9 cells using RHK-K(Ac)-AMC as substrate incubated for 90 mins by fluorescence assay
Mus musculus [12] = assay: Anti-sepsis activity in ICR mouse model of LPS-induced endotoxemia assessed as increase in survival rate at 20 mg/kg, ip administered 2 hrs before and immediately after LPS injection measured up to 10 days; type: functional
Summary of the method: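 Male ICR mice (27–29 g), LPS from E. coli O111:B4. Dosing was i.p. in vehicle (5% DMSO in saline) at 5, 10 or 20 mg/kg, given 2 h before and immediately after LPS. Groups were vehicle control, LPS, and LPS plus drug. Survival was followed up to 10 days and compared by log-rank analysis.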

Histone deacetylase 8 = biological target: T5, Histone deacetylase 8 (Homo sapiens, UniProt Q9BY41); assay: Inhibition of human recombinant C-terminal His-tagged HDAC8 (1 to 377 residues) expressed in insect cells using RHK-K(Ac)-K(Ac)-AMC as substrate incubated for 60 mins by fluorescence assay
T5 sequence (Q9BY41 whole entry): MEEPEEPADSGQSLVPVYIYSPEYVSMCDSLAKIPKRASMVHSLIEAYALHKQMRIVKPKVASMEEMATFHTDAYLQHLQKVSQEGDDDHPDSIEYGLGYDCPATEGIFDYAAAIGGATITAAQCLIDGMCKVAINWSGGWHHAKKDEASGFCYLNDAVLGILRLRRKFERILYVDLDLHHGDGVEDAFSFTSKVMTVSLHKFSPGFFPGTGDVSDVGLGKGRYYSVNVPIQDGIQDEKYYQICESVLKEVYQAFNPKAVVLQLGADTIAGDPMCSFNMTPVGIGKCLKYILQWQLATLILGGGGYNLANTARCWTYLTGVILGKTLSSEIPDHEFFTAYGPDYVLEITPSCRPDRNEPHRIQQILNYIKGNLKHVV

RAW264.7 [13] = assay: Antiinflammatory activity in mouse RAW264.7 cells assessed as inhibition of LPS-induced TNF-alpha production at 0.5 to 2.5 uM relative to control; type: functional
Histone deacetylase 9 = Histone deacetylase 9 (Homo sapiens, UniProt Q9UKV0); assay: Inhibition of human recombinant HDAC9 using trifluoroacetyl lysine as substrate
[14] = biological target: Histone deacetylase 3/Nuclear receptor corepressor 2 (HDAC3/NCoR2) (Homo sapiens, UniProt O15379); type: cell-based
Histone deacetylase 7 = biological target: T6, Histone deacetylase 7 (Homo sapiens, UniProt Q8WUI4); assay: Inhibition of human recombinant N-terminal GST-tagged HDAC7 (518 to 991 residues) expressed in insect cells using Boc-K(TFA)-AMC as substrate incubated for 60 mins by fluorescence assay
T6 sequence (Q8WUI4 whole entry): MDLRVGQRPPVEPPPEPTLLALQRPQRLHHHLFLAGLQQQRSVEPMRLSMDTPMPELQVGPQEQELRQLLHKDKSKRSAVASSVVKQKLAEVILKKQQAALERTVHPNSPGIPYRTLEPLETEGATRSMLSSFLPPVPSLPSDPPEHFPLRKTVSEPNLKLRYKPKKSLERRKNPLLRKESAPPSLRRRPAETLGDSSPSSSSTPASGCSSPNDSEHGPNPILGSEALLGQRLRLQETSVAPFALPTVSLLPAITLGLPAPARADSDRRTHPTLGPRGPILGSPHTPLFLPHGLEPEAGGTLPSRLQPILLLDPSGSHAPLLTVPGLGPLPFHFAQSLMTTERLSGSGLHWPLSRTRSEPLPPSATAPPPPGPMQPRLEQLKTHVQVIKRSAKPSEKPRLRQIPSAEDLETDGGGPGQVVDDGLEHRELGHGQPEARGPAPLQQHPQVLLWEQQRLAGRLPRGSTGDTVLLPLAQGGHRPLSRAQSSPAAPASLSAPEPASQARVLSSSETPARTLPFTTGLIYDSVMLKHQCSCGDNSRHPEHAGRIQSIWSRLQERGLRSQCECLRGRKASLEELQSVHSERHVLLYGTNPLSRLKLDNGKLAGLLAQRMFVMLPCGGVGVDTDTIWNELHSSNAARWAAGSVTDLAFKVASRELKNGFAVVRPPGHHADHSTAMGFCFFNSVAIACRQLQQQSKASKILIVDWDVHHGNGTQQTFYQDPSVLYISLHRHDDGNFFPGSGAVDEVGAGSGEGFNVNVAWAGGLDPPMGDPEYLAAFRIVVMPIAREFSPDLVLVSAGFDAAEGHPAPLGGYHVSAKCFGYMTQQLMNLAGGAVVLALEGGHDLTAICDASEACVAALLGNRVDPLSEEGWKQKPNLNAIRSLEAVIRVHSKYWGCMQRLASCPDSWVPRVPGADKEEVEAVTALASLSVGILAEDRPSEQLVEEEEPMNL

Mus musculus [15] = assay: Antiinflammatory activity in ICR mouse model of LPS-induced endotoxemia assessed as inhibition of LPS-induced IL-6 mRNA expression in liver at 10 mg/kg, ip administered 2 hrs before and immediately after LPS injection by RT-PCR method; type: functional, organism-based
Summary of the method: as §1

Histone deacetylase 4 = Histone deacetylase 4 (Homo sapiens, UniProt P56524); assay: Inhibition of human recombinant N-terminal GST-tagged C-terminal His-tagged HDAC4 (627 to 1084 residues) expressed in insect cells using Boc-K(TFA)-AMC as substrate incubated for 60 mins by fluorescence assay
Histone deacetylase 1 [16] = biological target: T2, Histone deacetylase 1

T2 sequence (Q13547 whole entry, the tested form may be a part): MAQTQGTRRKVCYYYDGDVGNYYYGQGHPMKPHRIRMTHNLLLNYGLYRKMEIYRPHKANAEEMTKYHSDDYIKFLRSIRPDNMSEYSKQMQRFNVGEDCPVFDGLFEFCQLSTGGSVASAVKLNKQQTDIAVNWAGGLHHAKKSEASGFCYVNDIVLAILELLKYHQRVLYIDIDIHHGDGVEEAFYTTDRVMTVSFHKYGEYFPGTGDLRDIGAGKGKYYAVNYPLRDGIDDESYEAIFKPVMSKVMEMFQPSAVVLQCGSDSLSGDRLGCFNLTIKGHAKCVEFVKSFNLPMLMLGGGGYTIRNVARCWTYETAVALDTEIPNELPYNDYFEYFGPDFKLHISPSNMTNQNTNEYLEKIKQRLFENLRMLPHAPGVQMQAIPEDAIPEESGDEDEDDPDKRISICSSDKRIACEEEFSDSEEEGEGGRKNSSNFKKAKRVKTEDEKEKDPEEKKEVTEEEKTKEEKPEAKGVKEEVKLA
Sequence of Histone deacetylase 3/Nuclear receptor corepressor 2 (HDAC3/NCoR2) (O15379 whole entry, the tested form may be a part): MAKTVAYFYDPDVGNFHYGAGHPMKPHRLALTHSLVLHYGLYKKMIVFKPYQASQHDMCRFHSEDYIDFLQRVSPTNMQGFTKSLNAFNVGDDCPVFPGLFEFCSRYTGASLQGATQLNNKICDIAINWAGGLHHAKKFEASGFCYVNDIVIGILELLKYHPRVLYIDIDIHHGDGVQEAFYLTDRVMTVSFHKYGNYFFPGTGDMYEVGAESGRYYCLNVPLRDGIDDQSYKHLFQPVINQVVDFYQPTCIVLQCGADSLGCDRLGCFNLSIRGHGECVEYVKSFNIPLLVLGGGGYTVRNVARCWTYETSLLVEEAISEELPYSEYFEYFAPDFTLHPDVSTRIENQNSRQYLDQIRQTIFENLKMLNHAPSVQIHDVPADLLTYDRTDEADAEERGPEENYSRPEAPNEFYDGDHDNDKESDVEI
Sequence of Histone deacetylase 3/Nuclear receptor corepressor 2 (HDAC3/NCoR2) (Q9Y618 whole entry, further chain, the tested form may be a part): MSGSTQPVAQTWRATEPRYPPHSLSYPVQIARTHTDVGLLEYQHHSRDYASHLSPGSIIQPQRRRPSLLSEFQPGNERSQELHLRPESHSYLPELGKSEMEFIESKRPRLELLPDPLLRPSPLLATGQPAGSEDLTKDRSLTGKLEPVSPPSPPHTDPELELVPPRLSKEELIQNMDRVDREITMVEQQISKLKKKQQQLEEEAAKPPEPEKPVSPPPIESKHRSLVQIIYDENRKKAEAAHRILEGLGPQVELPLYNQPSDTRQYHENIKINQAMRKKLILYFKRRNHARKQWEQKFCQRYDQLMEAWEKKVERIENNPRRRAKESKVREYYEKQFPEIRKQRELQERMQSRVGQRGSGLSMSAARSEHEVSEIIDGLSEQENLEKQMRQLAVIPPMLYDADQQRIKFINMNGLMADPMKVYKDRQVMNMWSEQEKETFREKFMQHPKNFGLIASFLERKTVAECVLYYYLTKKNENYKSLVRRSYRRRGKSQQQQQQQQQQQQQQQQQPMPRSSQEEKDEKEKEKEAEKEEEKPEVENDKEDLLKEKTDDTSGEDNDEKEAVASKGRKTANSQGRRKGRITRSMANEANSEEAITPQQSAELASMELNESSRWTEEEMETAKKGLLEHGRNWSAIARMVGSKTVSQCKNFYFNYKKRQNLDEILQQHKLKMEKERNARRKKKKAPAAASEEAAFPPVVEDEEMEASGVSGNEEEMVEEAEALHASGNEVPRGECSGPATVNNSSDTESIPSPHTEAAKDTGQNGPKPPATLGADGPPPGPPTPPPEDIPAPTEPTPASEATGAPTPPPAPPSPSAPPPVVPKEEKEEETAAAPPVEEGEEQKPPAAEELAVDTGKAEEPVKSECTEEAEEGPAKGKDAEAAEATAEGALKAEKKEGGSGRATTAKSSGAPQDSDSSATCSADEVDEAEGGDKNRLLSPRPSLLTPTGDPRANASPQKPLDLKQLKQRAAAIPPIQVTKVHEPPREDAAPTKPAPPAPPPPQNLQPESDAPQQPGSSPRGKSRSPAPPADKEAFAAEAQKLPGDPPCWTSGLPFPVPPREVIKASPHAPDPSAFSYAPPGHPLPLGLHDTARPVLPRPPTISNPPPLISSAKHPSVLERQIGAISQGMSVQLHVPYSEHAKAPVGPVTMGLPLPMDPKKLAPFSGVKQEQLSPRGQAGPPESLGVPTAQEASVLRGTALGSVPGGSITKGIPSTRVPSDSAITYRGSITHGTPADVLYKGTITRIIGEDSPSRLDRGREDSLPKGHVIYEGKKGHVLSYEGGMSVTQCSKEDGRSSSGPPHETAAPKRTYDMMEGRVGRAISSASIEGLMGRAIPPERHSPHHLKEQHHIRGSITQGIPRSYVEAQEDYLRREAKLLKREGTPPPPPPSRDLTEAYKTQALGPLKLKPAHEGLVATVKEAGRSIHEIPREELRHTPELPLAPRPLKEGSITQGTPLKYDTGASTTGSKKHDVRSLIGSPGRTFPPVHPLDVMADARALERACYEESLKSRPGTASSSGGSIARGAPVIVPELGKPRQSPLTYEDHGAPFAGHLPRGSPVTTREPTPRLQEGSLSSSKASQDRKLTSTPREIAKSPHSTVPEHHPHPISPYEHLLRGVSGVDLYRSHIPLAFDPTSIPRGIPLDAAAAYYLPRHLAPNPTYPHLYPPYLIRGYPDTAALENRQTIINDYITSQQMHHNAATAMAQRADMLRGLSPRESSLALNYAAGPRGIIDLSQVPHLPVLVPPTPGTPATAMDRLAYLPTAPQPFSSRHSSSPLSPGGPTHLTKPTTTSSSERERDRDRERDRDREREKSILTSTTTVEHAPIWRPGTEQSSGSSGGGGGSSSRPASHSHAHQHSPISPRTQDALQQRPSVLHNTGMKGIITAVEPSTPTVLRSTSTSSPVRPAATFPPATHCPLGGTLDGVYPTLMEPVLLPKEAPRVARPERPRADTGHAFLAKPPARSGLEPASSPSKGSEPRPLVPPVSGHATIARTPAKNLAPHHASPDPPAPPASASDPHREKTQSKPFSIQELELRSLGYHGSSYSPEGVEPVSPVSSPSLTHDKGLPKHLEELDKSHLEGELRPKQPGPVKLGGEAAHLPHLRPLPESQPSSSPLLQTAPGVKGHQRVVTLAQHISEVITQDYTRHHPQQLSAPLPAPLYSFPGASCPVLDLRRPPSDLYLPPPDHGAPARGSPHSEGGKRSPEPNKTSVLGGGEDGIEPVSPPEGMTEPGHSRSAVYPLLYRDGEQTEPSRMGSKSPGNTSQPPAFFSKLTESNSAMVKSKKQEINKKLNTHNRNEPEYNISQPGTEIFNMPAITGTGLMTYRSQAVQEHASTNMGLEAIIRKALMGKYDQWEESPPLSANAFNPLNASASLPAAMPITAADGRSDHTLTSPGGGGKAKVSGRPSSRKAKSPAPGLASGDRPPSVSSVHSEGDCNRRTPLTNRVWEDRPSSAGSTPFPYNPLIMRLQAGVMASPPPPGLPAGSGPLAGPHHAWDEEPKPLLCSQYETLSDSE
Sequence of Histone deacetylase 5 (Q9UQL6 whole entry, the tested form may be a part): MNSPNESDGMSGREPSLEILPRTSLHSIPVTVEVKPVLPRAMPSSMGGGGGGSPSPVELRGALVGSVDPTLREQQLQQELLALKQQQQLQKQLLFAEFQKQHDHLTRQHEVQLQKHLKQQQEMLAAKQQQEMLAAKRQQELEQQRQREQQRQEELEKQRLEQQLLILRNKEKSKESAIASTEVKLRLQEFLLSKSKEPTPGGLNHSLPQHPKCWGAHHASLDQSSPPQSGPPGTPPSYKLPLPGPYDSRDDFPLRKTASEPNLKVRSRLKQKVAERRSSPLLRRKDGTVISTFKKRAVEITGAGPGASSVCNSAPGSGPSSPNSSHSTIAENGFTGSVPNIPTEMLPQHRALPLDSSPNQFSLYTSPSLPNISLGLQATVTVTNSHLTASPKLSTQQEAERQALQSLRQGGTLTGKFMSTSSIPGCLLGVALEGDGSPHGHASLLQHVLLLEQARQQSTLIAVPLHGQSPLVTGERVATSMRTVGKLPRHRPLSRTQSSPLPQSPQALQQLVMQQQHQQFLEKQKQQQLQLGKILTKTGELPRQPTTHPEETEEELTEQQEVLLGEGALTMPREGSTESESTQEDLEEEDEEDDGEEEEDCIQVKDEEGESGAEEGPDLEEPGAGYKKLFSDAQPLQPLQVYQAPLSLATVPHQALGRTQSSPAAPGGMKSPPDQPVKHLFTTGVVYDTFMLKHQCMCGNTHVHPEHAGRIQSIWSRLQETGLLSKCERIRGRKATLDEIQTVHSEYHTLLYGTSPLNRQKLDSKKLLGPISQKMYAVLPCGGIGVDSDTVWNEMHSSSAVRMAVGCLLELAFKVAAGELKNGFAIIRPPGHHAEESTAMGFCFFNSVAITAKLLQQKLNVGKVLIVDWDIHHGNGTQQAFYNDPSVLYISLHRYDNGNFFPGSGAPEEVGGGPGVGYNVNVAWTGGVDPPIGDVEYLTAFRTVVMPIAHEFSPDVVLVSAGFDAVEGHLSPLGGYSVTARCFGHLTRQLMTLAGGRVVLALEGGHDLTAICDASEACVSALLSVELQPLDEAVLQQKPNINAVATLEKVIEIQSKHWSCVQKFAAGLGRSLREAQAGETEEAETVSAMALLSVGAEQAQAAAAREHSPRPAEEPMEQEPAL
Sequence of Histone deacetylase 2 (Q92769 whole entry, the tested form may be a part): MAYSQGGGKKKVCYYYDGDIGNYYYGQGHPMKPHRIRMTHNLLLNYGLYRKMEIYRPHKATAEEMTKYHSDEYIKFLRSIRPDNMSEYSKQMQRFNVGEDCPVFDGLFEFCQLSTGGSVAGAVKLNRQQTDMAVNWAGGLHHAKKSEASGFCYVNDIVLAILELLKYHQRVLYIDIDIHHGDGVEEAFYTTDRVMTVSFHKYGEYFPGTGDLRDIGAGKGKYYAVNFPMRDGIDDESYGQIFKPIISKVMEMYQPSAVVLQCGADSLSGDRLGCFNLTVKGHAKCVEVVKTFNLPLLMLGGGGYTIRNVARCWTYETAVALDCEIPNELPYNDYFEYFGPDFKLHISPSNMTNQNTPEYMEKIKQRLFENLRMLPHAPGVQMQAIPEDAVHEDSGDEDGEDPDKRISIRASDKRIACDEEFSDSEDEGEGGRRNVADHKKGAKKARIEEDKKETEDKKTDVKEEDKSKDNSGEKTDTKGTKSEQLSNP

IC50 (Histone deacetylase [1]): 29.8 µM
inhibition [2]: Active
SMILES: Cc1ncsc1CCn1cc(NC(=O)CCS/C=C\c2ccccc2)cn1

SMILES: O=C(CCCc1csc(/C=C/c2ccccc2)n1)NO
IC50 [3]: 78.3 µM
inhibition (Histone deacetylase 1 [4]): inactive
IC50 (Histone deacetylase 2): > 10 µM
IC50 (HeLa): 52 µM
inhibition (INH) (RAW264.7 [5]): 50%
IC50 (Histone deacetylase 5): 26.6 µM
IC50 (Histone deacetylase [6]): 0.37 µM
inhibition (Mus musculus [7]): Active
IC50 (Histone deacetylase [1]): 1.48 µM
IC50 (Histone deacetylase 1 [8]): > 10 µM
IC50 [9]: 0.199 µM
IC50 (Histone deacetylase 11): 32.8 µM
inhibition (INH) (RAW264.7 [10]): 50%
IC50 [11]: 0.567 µM
Activity (Mus musculus [12]): 40%
IC50 (Histone deacetylase 8): 1.54 µM
inhibition (INH) (RAW264.7 [13]): 50%
IC50 (Histone deacetylase 9): Not Active
IC50 [14]: 17.8 µM
IC50 (Histone deacetylase 7): Not Active
inhibition (Mus musculus [15]): Active
IC50 (Histone deacetylase 4): 19.7 µM
IC50 (Histone deacetylase 1 [16]): 13.8 µM

From ChEMBL document CHEMBL3792358, “Computer-aided identification of new histone deacetylase 6 selective inhibitor with anti-sepsis activity” (Eur J Med Chem, 2016)
